Shown are actives, neighbours in structure and some others; about 2.3% of the full set was active somewhere.
SR-BI DiI inh – mouse SR-BI HDL lipid transfer inhibition | Q61009 | ldlA[mSR-BI] CHO cells, DiI-HDL uptake fluorescence, 3 h | inhibition, % at 12.5 µM | 320,000 compounds, 0.96% hits | AID 488896;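 active = mean replicate inhibition of at least 70% and a set share of replicates each scoring 70 or more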;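 note: 0% = median of neutral control wells and 100% = median of positive control wells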
SR-BI DiI-HDL act – SR-BI HDL lipid transfer activation; activation, % at 12.5 µM; CHO ldlA[mSR-BI] cells, DiI-HDL uptake fluorescence, 3 h; 100 = double the neutral-control signal; 320,000 compounds, 0.096% hits; AID 504775;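 active = mean replicate activation of at least 60% and every replicate at or above 60%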;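 note: 0% = median plate neutral-control signal and 100% = twice that signal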
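Test system: SR-BI-overexpressing, LDLR-lacking CHO cells; Medium: Ham's F12 with 0.5% BSA, HEPES 25 mM, pH 7.4; Schedule: 3 h, 37 °C; Technique: bottom-read fluorescence, 550/595 nm.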
ATG4B inhibitor – blocks human ATG4B protease cleavage of LC3 substrate; AID 504462; 340,000 compounds, 0.51% hits; inhibition, % at 8.33 µM; Q9Y4P1; ATG4B cleavage of LC3-PLA2, NBD-HPC fluorescence, 1 h; in the data active = inhibition above about 40%
Target sequence (Q9Y4P1 whole entry, looked up): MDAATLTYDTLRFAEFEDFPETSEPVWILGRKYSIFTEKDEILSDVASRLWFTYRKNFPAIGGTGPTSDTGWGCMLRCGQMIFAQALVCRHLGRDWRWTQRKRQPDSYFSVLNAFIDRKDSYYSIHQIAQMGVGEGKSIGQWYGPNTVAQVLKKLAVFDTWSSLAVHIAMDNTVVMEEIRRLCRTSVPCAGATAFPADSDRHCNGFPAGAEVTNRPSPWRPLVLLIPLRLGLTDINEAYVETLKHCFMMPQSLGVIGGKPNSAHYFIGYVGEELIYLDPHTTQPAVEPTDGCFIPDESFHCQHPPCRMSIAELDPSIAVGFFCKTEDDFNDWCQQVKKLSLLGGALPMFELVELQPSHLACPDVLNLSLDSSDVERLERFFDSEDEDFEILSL
CAL PDZ FP-1 – blocks peptide binding to the human CAL PDZ domain; Q9HD26; purified CAL PDZ, TMR-peptide fluorescence polarization, 1 h; inhibition, % at 24.9 µM; 300,000 compounds, 0.92% hits; AID 602252;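 active = mean inhibition of at least 30% with at least half of replicates also reaching 30%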;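 note: 0% = DMSO neutral control and 100% = excess unlabeled competitor peptide PRC23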
CAL PDZ FP-2 – human CAL PDZ-peptide interaction inhibition; Q9HD26; purified CAL PDZ, TMR-peptide fluorescence polarization, 1 h; inhibition, % at 20 µM; 330,000 compounds, 0.02% hits;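 active = highest replicate inhibition of at least 40%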;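 note: plate controls were DMSO neutral control wells for no effect and unlabeled competitor peptide control wells for full effect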
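Material – purified CerCALP PDZ construct · Detection – FP readout, S and P plane fluorescence · Measure – percent inhibition from loss of millipolarization · Controls – unlabelled peptide for full inhibition, DMSO wells as neutral · Probe or stimulus – TMR-labelled reporter peptide T*-PRC34 bound in PDZ groove · Times – 1 h at RT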
* marks the source's active call; other numbers are inactive results; x = not tested or not shown.

SMILES	SR-BI DiI inh	SR-BI DiI-HDL act	ATG4B inhibitor	CAL PDZ FP-1	CAL PDZ FP-2
CC(C)CN1CC(=O)N2C(c3ccccc3)c3[nH]c4ccccc4c3C[C@H]2C1=O (some centres not stated)	78.4*	-78.4	1.7	-0.4	-2.9
CCOC(=O)c1sc(NC(=O)Nc2ccc(Cl)cc2)nc1C	18.2	-18.2	-2.5	52.2*	-0.3
COC(=O)C(NC(=O)C(C)NC(=O)OCc1ccccc1)C(C)C (configuration not stated)	-41.8	41.8	6.5	x	0.2
O=Cc1ccc2ccc3cccnc3c2n1	3.9	-3.9	2.1	55.0*	-0.8
O=C(Cn1nnc2ccccc2c1=O)N[C@@H](Cc1ccccc1)C(=O)O	-4.3	4.3	-10.9	-0.1	2.0
O=C(ON=C1CCSCC1)c1ccccc1	-8.1	8.1	-6.3	-4.9	-1.6
Cc1c(C(c2ccc(C(=O)O)cc2)c2c(C)n(C)n(-c3ccccc3)c2=O)c(=O)n(-c2ccccc2)n1C	76.2*	-76.2	11.8	-10.1	x
O=C(O)CN1C(=O)/C(=C/C=C/c2ccccc2)SC1=S	-31.8	31.8	-5.4	-1.6	-2.5
Cc1ccc(-c2n[nH]c(Cc3ccccc3)n2)cc1	2.4	-2.4	2.6	-3.4	-2.4
O=C(CCN1C(=O)/C(=C\c2ccccc2)SC1=S)NNC(=O)c1ccccc1O	99.5*	-99.4	-2.5	2.0	-0.3
COc1ccc(O)c(CN2CCC(n3nccc3NC(=O)c3ccccc3Cl)CC2)c1	2.5	-2.5	5.5	x	-5.8
Fc1cccc(CSc2ccc(-c3ccc4c(c3)OCO4)nn2)c1	-25.7	25.7	11.9	-1.9	-1.7
COc1ccc(-c2cnc3c(-c4ccc(F)cc4)cnn3c2N)cc1	95.3*	-95.3	0.3	-2.7	x
CCC(=O)N1CCN(c2ccc(Cl)cc2NC(=O)c2cccc([N+](=O)[O-])c2)CC1	70.8*	-70.8	-13.3	-4.3	-0.5
CC(NC(=O)C(=O)N1CCCCC1)C(c1cccs1)N1CCN(C)CC1 (configuration not stated)	1.8	-1.8	5.8	5.2	-0.2
CCOc1ccccc1CNCC1CCCO1 (configuration not stated)	-24.7	24.7	-3.2	x	-2.4
O=CNc1ccccc1	-12.4	12.4	3.1	-3.0	-0.1
COc1ncnc2c1N[C@@](C)(O)c1c(F)c(F)c(F)c(F)c1S2	12.1	-12.1	-4.0	46.4*	-1.3
CCC(CC)c1nnc(NC(=O)c2cc([N+](=O)[O-])ccc2N2CCOCC2)s1	23.7	-23.7	-3.5	-1.5	-0.9
Cc1ccc(S(=O)(=O)NCC(=O)OCC(=O)NC(=O)NC2CCCC2)cc1	4.3	-4.3	-6.4	72.5*	0.8
O=C(c1cnn2c(C(F)(F)F)cc(-c3ccco3)nc12)N1CCc2ccccc2C1	82.9*	-82.9	17.1	0.3	-3.9
COc1ccc(C(=O)Nc2ccc(S(=O)(=O)N3CCCC3)cc2)cc1[N+](=O)[O-]	48.7	-48.7	-0.3	-4.6	x
COc1ccc(NC(=O)CCNS(=O)(=O)c2ccc3c(c2)CC(C)N3C(=O)C2CC2)cc1 (configuration not stated)	0.1	-0.1	-6.9	33.8*	-0.2
CC1CCCN(C(=O)CCNS(=O)(=O)c2ccc3c(c2)oc(=O)n3C)C1 (configuration not stated)	-9.6	9.6	-5.6	x	-0.4
COc1ccc(N2CCN(c3cc(C)c4ccccc4n3)CC2)cc1	x	x	6.0	4.9	-0.6
SMILES	SR-BI DiI inh	SR-BI DiI-HDL act	ATG4B inhibitor	CAL PDZ FP-1	CAL PDZ FP-2
Cc1cc(C)nc(Sc2ccc(C=O)cc2[N+](=O)[O-])n1	4.9	-4.9	-1.5	0.1	-1.3
O=C(Nc1ccc(F)cc1)Nc1ccc(N2CCCC2)c(S(=O)(=O)Nc2ccccc2Cl)c1	87.0*	-87.0	34.5	-2.1	-1.6
CC(CO)NS(=O)(=O)c1ccc(Br)cc1F (configuration not stated)	9.7	-9.7	-8.0	40.2*	0.6
CC(C)(C)N(Cc1nc(-c2ccccc2)no1)C(=O)c1ccc2c(c1)OCO2	-13.9	13.9	10.5	65.1*	-1.3
COc1ccc(-n2nc3c(N4CCC(C(=O)NCc5cccc(C)c5)CC4)nnc(C)c3c2C)cc1	39.9	-39.9	28.2	-1.1	-1.8
Cc1cc(NC(=O)CCC(=O)N(Cc2ccco2)C(C(=O)NC2CCCCC2)c2ccccc2)no1 (configuration not stated)	-2.6	2.6	-9.2	39.1*	-1.1
CCCN1CCN(C(=O)C2CCN(c3nnc(C)c4c(C)n(-c5ccc(C)cc5)nc34)CC2)CC1	25.8	-25.8	-1.4	x	-0.7
O=C(O)c1ccc(CN2C(=O)c3ccc(Oc4ccc([N+](=O)[O-])cc4)cc3C2=O)cc1	-55.9	55.9	3.5	-3.2	1.8
CCOc1ccccc1N1C(=O)CN(Cc2ccc(OC)c(OC)c2)C1=S	0.2	-0.2	-7.8	47.8*	x
CCOc1ccccc1Nc1nc(-c2sc(NC(=O)c3cccc(Cl)c3)nc2C)cs1	103.8*	-103.8	-6.8	0.2	1.4
COc1cc(C(=O)NCCc2ccc(S(N)(=O)=O)cc2)ccc1OCc1c(C)noc1C	54.2	-54.2	-10.7	0.9	0.1
CCOC(=O)C1(CCCc2ccccc2)CCN(Cc2cnn(C)c2)CC1	-15.4	15.4	-1.7	75.1*	-0.2
CC(C)=CCc1c2c(c3occ(-c4ccc(O)cc4)c(=O)c3c1O)C=CC(C)(C)O2	33.5	-33.5	0.5	-1.7	0.0
CC(C)Oc1ccc(C(=O)Nc2ccc(N3CCN(C(=O)c4ccco4)CC3)cc2)cc1	74.2*	-74.2	-2.3	-5.0	-1.1
N#C/C(=C/c1ccc(O)c(O)c1)c1nc2ccccc2[nH]1	7.7	-7.7	-9.6	114.5*	2.9
CC(=O)Nc1cccc(NC(=O)Cc2nc(-c3ccccc3)sc2-c2ccc(C)cc2)c1	60.2	-60.2	-10.5	-1.2	-0.9
O=C(/C=C/c1ccc(OCc2ccccc2)c(OCc2ccccc2)c1)c1cccnc1	83.7*	-83.7	-1.0	-1.5	-2.7
Cc1cccc(-n2nc(C)c3c2NC2=C(C(=O)CCC2)C3c2ccccn2)c1 (configuration not stated)	-9.0	9.0	-2.3	79.2*	x
CCOc1cc2c(cc1OCC)CN(CC(=O)Nc1ccccc1C(=O)NC1CC1)CC2	7.5	-7.5	3.4	-2.5	-0.4
COc1ccc(C(=O)Nc2nc(C)c(C)s2)cc1OC	79.1*	-79.1	-5.1	-7.3	-1.6
OC(CNCC1CCCO1)Cn1c2ccc(Cl)cc2c2cc(Cl)ccc21 (configuration not stated)	14.0	-14.0	-10.7	43.8*	-1.2
C#CCN1[C@@H]2CCN(C2)c2cc(Br)ccc2S1(=O)=O	-3.4	3.4	x	50.9*	-0.4

Screening data deposited in PubChem by several laboratories.
